Data published in paper PMC6839450 (ACS chemical biology, 2015).

Experiments:
Experiment in all cases: Cell viability
Conditions in all cases: Ac-peptide, up to 20 μM, 24 h, CellTiter-Glo
Bax−/−Bak−/− (DKO) MEFs = format: cell-based, mouse
How it was run: (§1)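 Cells in OptiMEM with penicillin/streptomycin: MEFs (wild-type or Bax−/−Bak−/−) at 2.5 × 10^3 per well, adhered overnight and washed; OCI-AML3 at 1 × 10^4 per well. Serial dilutions of peptide from a 10 mM DMSO stock, or vehicle, were applied for 2 h at 37 °C serum-free, then FBS was added to 10%. CellTiter-Glo luminescence was read 24 h post-treatment.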

wild-type MEFs = format: cell-based, mouse
How it was run: as §1

OCI-AML3 cells = format: cell-based
How it was run: as §1

BIM BH3_2: unmodified BIM BH3 domain peptide, amino acids 145–164; N-terminal cap depends on the assay
no effect: Effect on viability of Bax−/−Bak−/− (DKO) MEFs (in words) (Bax−/−Bak−/− (DKO) MEFs) | Effect on viability of wild-type MEFs (in words) (wild-type MEFs) | Effect on viability of OCI-AML3 cells (in words) (OCI-AML3 cells)
